Active and inactive are the calls of the source. The calls are words filed in the database; no cut-off is given here.
Legend:
[1] = tested on: MIA PaCa-2; assay: Cytotoxicity against human MIAPaCa2 cells assessed as combinational index at 2.5 uM incubated for 72 hrs in presence of 50 uM 6TP by alamar blue assay; assay type: functional
Procedure, shortened: (§1)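 Combination assay in 96-well plates with 100 μL final volume and 1% DMSO. Two test-compound concentrations were crossed with five 6TP concentrations, then cells were added (4000/well adherent, 7000/well suspension). Plates ran 72 h at 37 °C, 5% CO2, with Alamar Blue viability read-out and ≥3 independent experiments. Combination index was calculated by the Chou–Talalay method.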

[2] = tested on: REH; assay: Cytotoxicity against human REH cells assessed as cell viability at 5 uM incubated for 72 hrs in presence of 25 uM 6TP by alamar blue assay (reference value: 12.2 %); assay type: functional; procedure, shortened: as §1
[3] = tested on: MIA PaCa-2; assay: Cytotoxicity against human MIAPaCa2 cells assessed as combinational index at 2.5 uM incubated for 72 hrs in presence of 200 uM 6TP by alamar blue assay; assay type: functional; procedure, shortened: as §1
[4] = tested on: REH; assay: Cytotoxicity against human REH cells assessed as cell viability at 5 uM incubated for 72 hrs in presence of 100 uM 6TP by alamar blue assay (reference value: 49.5 %); assay type: functional; procedure, shortened: as §1
[5] = tested on: MIA PaCa-2; assay: Cytotoxicity against human MIAPaCa2 cells assessed as cell viability at 2.5 uM incubated for 72 hrs in presence of 100 uM 6TP by alamar blue assay (reference value: 30.7 %); assay type: functional; procedure, shortened: as §1
[6] = tested on: REH; assay: Cytotoxicity against human REH cells assessed as cell viability at 2.5 uM incubated for 72 hrs by alamar blue assay (reference value: 0 %); assay type: functional; conditions: read-out: Activity; procedure, shortened: as §1
[7] = tested on: REH; assay: Cytotoxicity against human REH cells assessed as combinational index at 5 uM incubated for 72 hrs in presence of 200 uM 6TP by alamar blue assay; assay type: functional; procedure, shortened: as §1
[8] = tested on: MIA PaCa-2; assay: Cytotoxicity against human MIAPaCa2 cells assessed as cell viability at 5 uM incubated for 72 hrs in presence of 50 uM 6TP by alamar blue assay (reference value: 13.8 %); assay type: functional; procedure, shortened: as §1
[9] = tested on: MIA PaCa-2; assay: Cytotoxicity against human MIAPaCa2 cells assessed as combinational index at 5 uM incubated for 72 hrs in presence of 50 uM 6TP by alamar blue assay; assay type: functional; procedure, shortened: as §1
[10] = tested on: MIA PaCa-2; assay: Cytotoxicity against human MIAPaCa2 cells assessed as cell viability at 2.5 uM incubated for 72 hrs in presence of 25 uM 6TP by alamar blue assay (reference value: 6.4 %); assay type: functional; procedure, shortened: as §1
[11] = tested on: MIA PaCa-2; assay: Cytotoxicity against human MIAPaCa2 cells assessed as cell viability at 5 uM incubated for 72 hrs in presence of 100 uM 6TP by alamar blue assay (reference value: 30.7 %); assay type: functional; procedure, shortened: as §1
[12] = tested on: MIA PaCa-2; assay: Cytotoxicity against human MIAPaCa2 cells assessed as combinational index at 5 uM incubated for 72 hrs in presence of 100 uM 6TP by alamar blue assay; assay type: functional; procedure, shortened: as §1
[13] = tested on: REH; assay: Cytotoxicity against human REH cells assessed as reduction in cell viability incubated for 72 hrs by alamar blue assay; assay type: functional, cell-based
Procedure, shortened: (§2)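 Suspension cells (2200/well, 384-well) were added directly onto compound in media with no attachment period. Compounds spanned 31.6 nM–200 μM in triplicate, with 72 h exposure at 37 °C, 5% CO2. Alamar Blue was added for the last 3 h and fluorescence read (ex 560/em 590 nm). IC50 came from ≥3 independent experiments.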

[14] = tested on: MIA PaCa-2; assay: Cytotoxicity against human MIAPaCa2 cells assessed as cell viability at 5 uM incubated for 72 hrs by alamar blue assay (reference value: 0 %); assay type: functional; conditions: MIA PaCa-2, 72 h, read-out: Activity; procedure, shortened: as §1
[15] = tested on: REH; assay: Cytotoxicity against human REH cells assessed as cell viability at 5 uM incubated for 72 hrs in presence of 10 uM 6TP by alamar blue assay (reference value: 10.8 %); assay type: functional; procedure, shortened: as §1
[16] = tested on: MIA PaCa-2; assay: Cytotoxicity against human MIAPaCa2 cells assessed as cell viability at 2.5 uM incubated for 72 hrs in presence of 10 uM 6TP by alamar blue assay (reference value: 6.9 %); assay type: functional; procedure, shortened: as §1
[17] = tested on: MIA PaCa-2; assay: Cytotoxicity against human MIAPaCa2 cells assessed as cell viability at 5 uM incubated for 72 hrs in presence of 10 uM 6TP by alamar blue assay (reference value: 6.9 %); assay type: functional; procedure, shortened: as §1
[18] = tested on: REH; assay: Cytotoxicity against human REH cells assessed as cell viability at 5 uM incubated for 72 hrs in presence of 50 uM 6TP by alamar blue assay (reference value: 21.9 %); assay type: functional; procedure, shortened: as §1
[19] = tested on: MIA PaCa-2; assay: Cytotoxicity against human MIAPaCa2 cells assessed as cell viability at 2.5 uM incubated for 72 hrs in presence of 50 uM 6TP by alamar blue assay (reference value: 13.8 %); assay type: functional; procedure, shortened: as §1
[20] = tested on: MIA PaCa-2; assay: Cytotoxicity against human MIAPaCa2 cells assessed as cell viability at 5 uM incubated for 72 hrs in presence of 25 uM 6TP by alamar blue assay (reference value: 6.4 %); assay type: functional; procedure, shortened: as §1
[21] = tested on: REH; assay: Cytotoxicity against human REH cells assessed as combinational index at 2.5 uM incubated for 72 hrs in presence of 100 uM 6TP by alamar blue assay; assay type: functional; procedure, shortened: as §1
[22] = tested on: REH; assay: Cytotoxicity against human REH cells assessed as combinational index at 5 uM incubated for 72 hrs in presence of 100 uM 6TP by alamar blue assay; assay type: functional; procedure, shortened: as §1
[23] = tested on: REH; assay: Cytotoxicity against human REH cells assessed as combinational index at 5 uM incubated for 72 hrs in presence of 50 uM 6TP by alamar blue assay; assay type: functional; procedure, shortened: as §1
[24] = tested on: REH; assay: Cytotoxicity against human REH cells assessed as cell viability at 5 uM incubated for 72 hrs by alamar blue assay (reference value: 0 %); assay type: functional; conditions: read-out: Activity; procedure, shortened: as §1
[25] = tested on: A549; assay: Cytotoxicity against human A549 cells assessed as reduction in cell viability incubated for 72 hrs by alamar blue assay; assay type: functional, cell-based; conditions: A549, 72 h
Procedure, shortened: (§3)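 Adherent cells were seeded at 1500 cells/well in 384-well plates and allowed 2–3 h to attach. Compounds in DMSO, diluted in media over 31.6 nM–200 μM, were tested in triplicate for 72 h continuous exposure at 37 °C, 5% CO2. Alamar Blue was added for the final 3 h and fluorescence read (ex 560/em 590 nm). IC50 was fitted from ≥3 independent experiments.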

[26] = tested on: HeLa; assay: Cytotoxicity against human HeLa cells assessed as reduction in cell viability incubated for 72 hrs by alamar blue assay; assay type: functional, cell-based; procedure, shortened: as §3
[27] = tested on: U-937; assay: Cytotoxicity against human U937 cells assessed as reduction in cell viability incubated for 72 hrs by alamar blue assay; assay type: functional, cell-based; conditions: U-937, 72 h; procedure, shortened: as §2
[28] = tested on: REH; assay: Cytotoxicity against human REH cells assessed as cell viability at 2.5 uM incubated for 72 hrs in presence of 10 uM 6TP by alamar blue assay (reference value: 10.8 %); assay type: functional; procedure, shortened: as §1
[29] = tested on: REH; assay: Cytotoxicity against human REH cells assessed as combinational index at 2.5 uM incubated for 72 hrs in presence of 25 uM 6TP by alamar blue assay; assay type: functional; procedure, shortened: as §1
[30] = tested on: REH; assay: Cytotoxicity against human REH cells assessed as combinational index at 5 uM incubated for 72 hrs in presence of 25 uM 6TP by alamar blue assay; assay type: functional; procedure, shortened: as §1
[31] = tested on: MIA PaCa-2; assay: Cytotoxicity against human MIAPaCa2 cells assessed as reduction in cell viability incubated for 72 hrs by alamar blue assay; assay type: functional, cell-based; conditions: MIA PaCa-2, 72 h; procedure, shortened: as §3
[32] = tested on: MIA PaCa-2; assay: Cytotoxicity against human MIAPaCa2 cells assessed as combinational index at 5 uM incubated for 72 hrs in presence of 25 uM 6TP by alamar blue assay; assay type: functional; procedure, shortened: as §1
[33] = tested on: REH; assay: Cytotoxicity against human REH cells assessed as cell viability at 2.5 uM incubated for 72 hrs in presence of 100 uM 6TP by alamar blue assay (reference value: 49.5 %); assay type: functional; procedure, shortened: as §1
[34] = tested on: MIA PaCa-2; assay: Cytotoxicity against human MIAPaCa2 cells assessed as combinational index at 5 uM incubated for 72 hrs in presence of 200 uM 6TP by alamar blue assay; assay type: functional; procedure, shortened: as §1
[35] = tested on: MIA PaCa-2; assay: Cytotoxicity against human MIAPaCa2 cells assessed as combinational index at 2.5 uM incubated for 72 hrs in presence of 100 uM 6TP by alamar blue assay; assay type: functional; procedure, shortened: as §1
[36] = tested on: MIA PaCa-2; assay: Cytotoxicity against human MIAPaCa2 cells assessed as combinational index at 2.5 uM incubated for 72 hrs in presence of 25 uM 6TP by alamar blue assay; assay type: functional; procedure, shortened: as §1
[37] = tested on: HCT-116; assay: Cytotoxicity against human HCT116 cells assessed as reduction in cell viability incubated for 72 hrs by alamar blue assay; assay type: functional, cell-based; conditions: HCT-116, 72 h; procedure, shortened: as §3
[38] = tested on: REH; assay: Cytotoxicity against human REH cells assessed as combinational index at 2.5 uM incubated for 72 hrs in presence of 50 uM 6TP by alamar blue assay; assay type: functional; procedure, shortened: as §1
[39] = tested on: REH; assay: Cytotoxicity against human REH cells assessed as cell viability at 2.5 uM incubated for 72 hrs in presence of 50 uM 6TP by alamar blue assay (reference value: 21.9 %); assay type: functional; procedure, shortened: as §1
[40] = tested on: REH; assay: Cytotoxicity against human REH cells assessed as cell viability at 2.5 uM incubated for 72 hrs in presence of 25 uM 6TP by alamar blue assay (reference value: 12.2 %); assay type: functional; procedure, shortened: as §1
[41] = tested on: REH; assay: Cytotoxicity against human REH cells assessed as combinational index at 2.5 uM incubated for 72 hrs in presence of 200 uM 6TP by alamar blue assay; assay type: functional; procedure, shortened: as §1
[42] = tested on: MIA PaCa-2; assay: Cytotoxicity against human MIAPaCa2 cells assessed as cell viability at 2.5 uM incubated for 72 hrs by alamar blue assay (reference value: 0 %); assay type: functional; conditions: MIA PaCa-2, 72 h, read-out: Activity; procedure, shortened: as §1
[43] = tested on: HCT-116; assay: Cytotoxicity against human HCT116 cells assessed as reduction in cell viability incubated for 72 hrs in presence of 6TP by alamar blue assay; assay type: functional, cell-based; procedure, shortened: as §1
[44] = tested on: HeLa; assay: Cytotoxicity against human HeLa cells assessed as reduction in cell viability incubated for 72 hrs in presence of doxorubicin by alamar blue assay; assay type: functional
Procedure, shortened: (§4)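 Same combination format as the 6TP study, with the cytotoxic partner (doxorubicin, etoposide or paclitaxel) combined with test compound. Cells were at 4000/well (adherent) in 100 μL, 1% DMSO, for 72 h at 37 °C, 5% CO2, with Alamar Blue viability read-out. Combination index was derived by the Chou–Talalay protocol and reported as a median.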

[45] = tested on: HCT-116; assay: Cytotoxicity against human HCT116 cells assessed as reduction in cell viability incubated for 72 hrs in presence of etoposide by alamar blue assay; assay type: functional, cell-based; procedure, shortened: as §4
[46] = tested on: HCT-116; assay: Cytotoxicity against human HCT116 cells assessed as reduction in cell viability incubated for 72 hrs in presence of paclitaxel by alamar blue assay; assay type: functional, cell-based; procedure, shortened: as §4

`COCOc1cc(OC)c(C(=O)/C=C/c2ccccc2)c(OCOC)c1` was tested, and the CI [1] was 0.79, the Activity [2] was 19.1% and the CI [3] was 0.31. For the same molecule, the Activity [4] was 51%, the Activity [5] was 49.1% and the viability at 2.5 µM [6] was 8.1%. The CI [7] was 0.64, the Activity [8] was 40.8% and the CI [9] was 0.51. The Activity [10] was 18.6%, the Activity [11] was 61.2% and the CI [12] was 0.36. For the same molecule, the IC50 [13] was 9.2 µM, the viability at 5 µM [14] was 16.2% and the Activity [15] was 12.7%. The Activity [16] was 16.5%, the Activity [17] was 25.4% and the Activity [18] was 26.1%. The Activity [19] was 25.1%, the Activity [20] was 30% and the CI [21] was 1.36. For the same molecule, the CI [22] was 1.06, the CI [23] was 0.84 and the viability at 5 µM [24] was 9%. It also gave an IC50 [25] of 4.2 µM, an IC50 [26] of 9.7 µM and an IC50 [27] of 5.9 µM. It also gave an Activity [28] of 11.1%, a CI [29] of 0.81 and a CI [30] of 0.67. The IC50 [31] was 2.2 µM, the CI [32] was 0.55 and the Activity [33] was 51%. For the same molecule, the CI [34] was 0.19, the CI [35] was 0.72 and the CI [36] was 0.67. For the same molecule, the IC50 [37] was over 20 µM, the CI [38] was 1.36 and the Activity [39] was 22.1%. It also gave an Activity [40] of 13.5%, a CI [41] of 0.63 and a viability at 2.5 µM [42] of 10.2%.
For `COc1cc(OC)c(C(=O)/C=C/c2ccccc2)c(OC)c1Cc1ccccc1O`, the IC50 [13] was over 20 µM, the Activity [43] was “inactive” and the CI [44] was 0.12. For the same molecule, the IC50 [25] was 9.3 µM, the IC50 [26] was 2.7 µM and the IC50 [27] was 4.2 µM. The Activity [45] was “inactive”, the IC50 [31] was 4.1 µM and the Activity [46] was “inactive”. The IC50 [37] was 18.6 µM.
